ChEMBL document CHEMBL3758168, “Hybrid triazoles: Design and synthesis as potential dual inhibitor of growth and efflux inhibition in tuberculosis” (Eur J Med Chem, 2016)

Assays:
[1] = system: Mycobacterium tuberculosis; assay: Antibacterial activity against Mycobacterium tuberculosis H37Rv ATCC 27294T assessed as ethidium bromide MIC at 32 ug/ml after 7 days by microdilution checkerboard assay; format: functional; details: 168 h
Method in brief: (§1)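 Two-dimensional checkerboard in H37Rv at 10^5 CFU/ml in MB7H9/OADC. Partner drug (amikacin, EtBr, isoniazid, ofloxacin or rifampin) two-fold serially diluted across columns 3-11. Test compound two-fold serially diluted down rows 2-6. Plates incubated 7 days at 37 °C, then MTT added overnight. […] Run in triplicate.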

[2] = system: Mycobacterium tuberculosis; assay: Antibacterial activity against Mycobacterium tuberculosis H37Rv ATCC 27294T assessed as amikacin MIC at 16 ug/ml after 7 days by microdilution checkerboard assay; format: functional; details: 168 h; method in brief: as §1
[3] = system: Mycobacterium tuberculosis; assay: Antibacterial activity against Mycobacterium tuberculosis H37Rv ATCC 27294T assessed as amikacin MIC at 1 ug/ml after 7 days by microdilution checkerboard assay; format: functional; details: 168 h; method in brief: as §1
[4] = system: Mycobacterium tuberculosis; assay: Antibacterial activity against Mycobacterium tuberculosis H37Rv ATCC 27294T assessed as isoniazid MIC at 2 ug/ml after 7 days by microdilution checkerboard assay; format: functional; details: 168 h; method in brief: as §1
[5] = Cytotoxicity against human MDM assessed as cell viability after 3 days by Alamar blue dye-based fluorocytometric analysis relative to control; details: 72 h
[6] = system: Mycobacterium tuberculosis; assay: Antibacterial activity against Mycobacterium tuberculosis H37Rv ATCC 27294T assessed as ofloxacin MIC at 4 ug/ml after 7 days by microdilution checkerboard assay; format: functional; details: 168 h; method in brief: as §1
[7] = system: Mycobacterium tuberculosis; assay: Antibacterial activity against Mycobacterium tuberculosis H37Rv ATCC 27294T assessed as rifampin MIC at 8 ug/ml after 7 days by microdilution checkerboard assay; format: functional; details: 168 h
Method in brief: (§2)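 M. tuberculosis H37Rv grown in MB7H9 + 10% OADC at 37 °C to OD600 0.8; plates inoculated at 10^5 CFU/ml. Rifampicin two-fold serially diluted across columns, test compound two-fold diluted down rows (two-dimensional checkerboard). Sealed, 37 °C for seven days, then MTT added and incubated overnight. MIC read as no colour change. Triplicate.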

[8] = system: Mycobacterium tuberculosis; assay: Antibacterial activity against Mycobacterium tuberculosis H37Rv ATCC 27294T assessed as isoniazid MIC at 32 ug/ml after 7 days by microdilution checkerboard assay; format: functional; details: 168 h; method in brief: as §1
[9] = system: Mycobacterium tuberculosis; assay: Antibacterial activity against Mycobacterium tuberculosis H37Rv ATCC 27294T assessed as rifampin MIC at 16 ug/ml after 7 days by microdilution checkerboard assay; format: functional; details: 168 h; method in brief: as §2
[10] = system: Mycobacterium tuberculosis; assay: Anti-tubercular activity against Mycobacterium tuberculosis H37Rv ATCC 27294T after 7 days by mircodilution method; format: functional; details: 168 h
Method in brief: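 H37Rv grown static in MB7H9 + 10% OADC at 37 °C to OD600 0.8, then diluted to about 10^5 cells/ml. Mixed 1:1 with two-fold serial dilutions in MB7H9/OADC and incubated 7 days at 37 °C. MTT added to final 2.5% and plates incubated overnight. MIC is the lowest concentration with no colour change. Run in triplicate.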

[11] = system: Mycobacterium tuberculosis; assay: Antibacterial activity against Mycobacterium tuberculosis H37Rv ATCC 27294T assessed as ofloxacin MIC at 8 ug/ml after 7 days by microdilution checkerboard assay; format: functional; details: 168 h; method in brief: as §1
[12] = system: Mycolicibacterium smegmatis; assay: Anti-tubercular activity against Mycobacterium smegmatis MC2 155 ATCC 700084 after 3 days by microdilution method; format: functional; details: MC2 155 ATCC 700084, 72 h
Method in brief: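 M. smegmatis mc2155 grown in MB7H9 + 10% OADC at 37 °C with shaking to OD600 0.8. Inoculum set to 0.5 McFarland, diluted 1:100, and mixed 1:1 with two-fold serial dilutions in MB7H9. Plates incubated 3 days at 37 °C with growth and sterility controls. MIC taken as the lowest concentration with no visible growth.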

[13] = system: Mycobacterium tuberculosis; assay: Antibacterial activity against Mycobacterium tuberculosis H37Rv ATCC 27294T assessed as ofloxacin MIC at 2 ug/ml after 7 days by microdilution checkerboard assay; format: functional; details: 168 h; method in brief: as §1
[14] = system: Mycobacterium tuberculosis; assay: Antibacterial activity against Mycobacterium tuberculosis H37Rv ATCC 27294T assessed as ethidium bromide MIC at 8 ug/ml after 7 days by microdilution checkerboard assay; format: functional; details: 168 h; method in brief: as §1
[15] = system: Mycobacterium tuberculosis; assay: Antibacterial activity against Mycobacterium tuberculosis H37Rv ATCC 27294T assessed as ofloxacin MIC at 1 ug/ml after 7 days by microdilution checkerboard assay; format: functional; details: 168 h; method in brief: as §1
[16] = system: Mycobacterium tuberculosis; assay: Antibacterial activity against Mycobacterium tuberculosis H37Rv ATCC 27294T assessed as ethidium bromide MIC at 1 ug/ml after 7 days by microdilution checkerboard assay; format: functional; details: 168 h; method in brief: as §1
[17] = system: Mycobacterium tuberculosis; assay: Antibacterial activity against Mycobacterium tuberculosis H37Rv ATCC 27294T assessed as ethidium bromide MIC at 4 ug/ml after 7 days by microdilution checkerboard assay; format: functional; details: 168 h; method in brief: as §1
[18] = system: Mycobacterium tuberculosis; assay: Antibacterial activity against Mycobacterium tuberculosis H37Rv ATCC 27294T assessed as amikacin MIC at 2 ug/ml after 7 days by microdilution checkerboard assay; format: functional; details: 168 h; method in brief: as §1
[19] = system: Mycobacterium tuberculosis; assay: Antibacterial activity against Mycobacterium tuberculosis H37Rv ATCC 27294T assessed as ofloxacin MIC at 64 ug/ml after 7 days by microdilution checkerboard assay; format: functional; details: 168 h; method in brief: as §1
[20] = system: Mycobacterium tuberculosis; assay: Antibacterial activity against Mycobacterium tuberculosis H37Rv ATCC 27294T assessed as ethidium bromide MIC at 16 ug/ml after 7 days by microdilution checkerboard assay; format: functional; details: 168 h; method in brief: as §1
[21] = system: Mycobacterium tuberculosis; assay: Antibacterial activity against Mycobacterium tuberculosis H37Rv ATCC 27294T assessed as rifampin MIC at 32 ug/ml after 7 days by microdilution checkerboard assay; format: functional; details: 168 h; method in brief: as §2
[22] = system: Mycobacterium tuberculosis; assay: Antibacterial activity against Mycobacterium tuberculosis H37Rv ATCC 27294T assessed as rifampin MIC at 4 ug/ml after 7 days by microdilution checkerboard assay; format: functional; details: 168 h; method in brief: as §2
[23] = system: Mycobacterium tuberculosis; assay: Antibacterial activity against Mycobacterium tuberculosis H37Rv ATCC 27294T assessed as isoniazid MIC at 4 ug/ml after 7 days by microdilution checkerboard; format: functional; details: 168 h; method in brief: as §1
[24] = system: Mycobacterium tuberculosis; assay: Antibacterial activity against Mycobacterium tuberculosis H37Rv ATCC 27294T assessed as rifampin MIC at 2 ug/ml after 7 days by microdilution checkerboard assay; format: functional; details: 168 h; method in brief: as §2
[25] = system: Mycobacterium tuberculosis; assay: Antibacterial activity against Mycobacterium tuberculosis H37Rv ATCC 27294T assessed as isoniazid MIC at 1 ug/ml after 7 days by microdilution checkerboard assay; format: functional; details: 168 h; method in brief: as §1
[26] = system: Mycobacterium tuberculosis; assay: Antibacterial activity against Mycobacterium tuberculosis H37Rv ATCC 27294T assessed as isoniazid MIC at 16 ug/ml after 7 days by microdilution checkerboard assay; format: functional; details: 168 h; method in brief: as §1
[27] = system: Mycobacterium tuberculosis; assay: Antibacterial activity against Mycobacterium tuberculosis H37Rv ATCC 27294T assessed as amikacin MIC at 4 ug/ml after 7 days by microdilution checkerboard assay; format: functional; details: 168 h; method in brief: as §1
[28] = system: Mycobacterium tuberculosis; assay: Antibacterial activity against Mycobacterium tuberculosis H37Rv ATCC 27294T assessed as ethidium bromide MIC at 64 ug/ml after 7 days by microdilution checkerboard assay; format: functional; details: 168 h; method in brief: as §1
[29] = system: Mycobacterium tuberculosis; assay: Antibacterial activity against Mycobacterium tuberculosis H37Rv ATCC 27294T assessed as isoniazid MIC at 8 ug/ml after 7 days by microdilution checkerboard assay; format: functional; details: 168 h; method in brief: as §1
[30] = system: Mycobacterium tuberculosis; assay: Antibacterial activity against Mycobacterium tuberculosis H37Rv ATCC 27294T assessed as amikacin MIC at 32 ug/ml after 7 days by microdilution checkerboard assay; format: functional; details: 168 h; method in brief: as §1
[31] = system: Mycobacterium tuberculosis; assay: Antibacterial activity against Mycobacterium tuberculosis H37Rv ATCC 27294T assessed as amikacin MIC at 64 ug/ml after 7 days by microdilution checkerboard assay; format: functional; details: 168 h; method in brief: as §1
[32] = system: Mycobacterium tuberculosis; assay: Antibacterial activity against Mycobacterium tuberculosis H37Rv ATCC 27294T assessed as ofloxacin MIC at 16 ug/ml after 7 days by microdilution checkerboard assay; format: functional; details: 168 h; method in brief: as §1
[33] = system: Mycobacterium tuberculosis; assay: Antibacterial activity against Mycobacterium tuberculosis H37Rv ATCC 27294T assessed as ethidium bromide MIC at 2 ug/ml after 7 days by microdilution checkerboard assay; format: functional; details: 168 h; method in brief: as §1
[34] = system: Mycobacterium tuberculosis; assay: Antibacterial activity against Mycobacterium tuberculosis H37Rv ATCC 27294T assessed as ofloxacin MIC at 32 ug/ml after 7 days by microdilution checkerboard assay; format: functional; details: 168 h; method in brief: as §1
[35] = system: Mycobacterium tuberculosis; assay: Antibacterial activity against Mycobacterium tuberculosis H37Rv ATCC 27294T assessed as amikacin MIC at 8 ug/ml after 7 days by microdilution checkerboard assay; format: functional; details: 168 h; method in brief: as §1
[36] = system: Mycobacterium tuberculosis; assay: Antibacterial activity against Mycobacterium tuberculosis H37Rv ATCC 27294T assessed as isoniazid MIC at 64 ug/ml after 7 days by microdilution checkerboard assay; format: functional; details: 168 h; method in brief: as §1
[37] = system: Mycobacterium tuberculosis; assay: Antibacterial activity against Mycobacterium tuberculosis H37Rv ATCC 27294T assessed as rifampin MIC at 64 ug/ml after 7 days by microdilution checkerboard assay; format: functional; details: 168 h; method in brief: as §2
[38] = system: Mycobacterium tuberculosis; assay: Antibacterial activity against Mycobacterium tuberculosis H37Rv ATCC 27294T assessed as rifampin MIC at 1 ug/ml after 7 days by microdilution checkerboard assay; format: functional; details: 168 h; method in brief: as §2

CCCSc1nnc(COc2ccccc2C2=NOC(c3ccc(Cl)cc3Cl)C2)n1NC(=O)c1ccccc1 (stereo not drawn)
0.05 µg/mL: MIC [36]
12.5 µg/mL: MIC [1] | MIC [14] | MIC [16] | MIC [17] | MIC [20] | MIC [33]
0.5 µg/mL: MIC [38]
14.8 µg/mL: IC50 [5]
32 µg/mL: MIC [10]
1 µg/mL: MIC [19] | MIC [30] | MIC [31] | MIC [34]
2 µg/mL: MIC [2] | MIC [3] | MIC [6] | MIC [11] | MIC [12] | MIC [13] | MIC [15] | MIC [18] | MIC [27] | MIC [32] | MIC [35]
0.0312 µg/mL: MIC [37]
6.25 µg/mL: MIC [28]
0.1 µg/mL: MIC [4] | MIC [8] | MIC [23] | MIC [25] | MIC [26] | MIC [29]
0.25 µg/mL: MIC [7] | MIC [9] | MIC [22] | MIC [24]
0.125 µg/mL: MIC [21]
